Holding throughout (format): nucleic-acid assay
In assay [1] the test system is Nucleic Acid. Briefly: Binding affinity to DNA 5'-d GCG TAC AP CAT GCG-3' 3'-d CGC ATG A GTA CGC-5' assessed as equilibrium association constant by SPR analysis in presence of 50 mM NaCl. The essentials:
(§1)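 SPR on BIACORE3000. Hairpin duplexes carrying the AP site (THF) opposite X were 5'-biotin-labelled and immobilized in HBS-N (pH 7.4, 150 mM NaCl). Binding was run in 10 mM HEPES-NaOH pH 7.0 with 50 mM NaCl at 25 °C. Ligand 0.05–2.00 µM was injected at 20 µl/min for 300 s, then 120 s dissociation. Ka came from steady-state affinity analysis with a one-site fit.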
A general note: In SPR one partner is held on a chip, and binding of the other changes the refractive index at the surface.

Assay [2] relates to Nucleic Acid. Kind of assay: Binding affinity to DNA 5'-d GCG TAC AP CAT GCG-3' 3'-d CGC ATG T GTA CGC-5' assessed as melting temperature pretreated for 5 mins in presence of 50 mM NaCl. In outline: (§2)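 UV thermal denaturation at 260 nm used 4 µM duplex (AP = THF) with or without 20 µM ligand in 10 mM HEPES-NaOH pH 7.0, 50 mM NaCl. Samples were preheated 5 min at 80 °C, then slowly cooled. Melts ran 20–80 °C at 1 °C/min. Tm came from non-linear fitting; ΔTm = Tm(+) − Tm(−).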

The subject of assay [3] is Nucleic Acid. Briefly: Binding affinity to DNA 5'-d GCG TAC AP CAT GCG-3' 3'-d CGC ATG T GTA CGC-5' assessed as equilibrium association constant by SPR analysis in presence of 50 mM NaCl. The essentials: as §1
Assay [4] deals with Nucleic Acid. Kind of assay: Binding affinity to DNA 5'-d GCG TAC AP CAT GCG-3' 3'-d CGC ATG G GTA CGC-5' assessed as equilibrium association constant by SPR analysis in presence of 50 mM NaCl. In outline:
as §1

The test system of assay [5] is Nucleic Acid. Briefly: Binding affinity to DNA 5'-d GCG TAC AP CAT GCG-3' 3'-d CGC ATG C GTA CGC-5' assessed as melting temperature pretreated for 5 mins in presence of 50 mM NaCl. In outline:
as §2

For assay [6], the system named is Nucleic Acid. Kind of assay: Binding affinity to DNA 5'-d GCG TAC AP CAT GCG-3' 3'-d CGC ATG C GTA CGC-5' assessed as equilibrium association constant by SPR analysis in presence of 50 mM NaCl. The essentials: as §1
Assay [7] concerns Nucleic Acid. Kind of assay: Binding affinity to DNA 5'-d GCG TAC AP CAT GCG-3' 3'-d CGC ATG G GTA CGC-5' assessed as melting temperature pretreated for 5 mins in presence of 50 mM NaCl. In outline:
as §2

Assay [8] relates to Nucleic Acid. Briefly: Binding affinity to DNA 5'-d GCG TAC AP CAT GCG-3' 3'-d CGC ATG A GTA CGC-5' assessed as melting temperature pretreated for 5 mins in presence of 50 mM NaCl. The essentials:
as §2

Assay [9] concerns Nucleic Acid. Briefly: Binding affinity to DNA 5'-d GCG TAC AP CAT GCG-3' 3'-d CGC ATG C GTA CGC-5' assessed as melting temperature pretreated for 5 mins in presence of 100 mM NaCl. In outline:
(§3)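 UV thermal denaturation at 260 nm used 4 µM duplex (AP = THF) with or without 20 µM ligand in 10 mM HEPES-NaOH pH 7.0, 100 mM NaCl. Samples were preheated 5 min at 80 °C, then slowly cooled. Melts ran 20–80 °C at 1 °C/min. Tm came from non-linear fitting; ΔTm = Tm(+) − Tm(−).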

Assay [10] concerns Nucleic Acid. Briefly: Binding affinity to DNA 5'-d GCG TAC AP CAT GCG-3' 3'-d CGC ATG T GTA CGC-5' assessed as melting temperature pretreated for 5 mins in presence of 100 mM NaCl. In outline:
as §3

Assay [11] deals with Nucleic Acid. Kind of assay: Binding affinity to DNA 5'-d GCG TAC AP CAT GCG-3' 3'-d CGC ATG G GTA CGC-5' assessed as melting temperature pretreated for 5 mins in presence of 100 mM NaCl. The essentials: as §3
In assay [12] the test system is Nucleic Acid. Briefly: Binding affinity to DNA 5'-d GCG TAC AP CAT GCG-3' 3'-d CGC ATG A GTA CGC-5' assessed as melting temperature pretreated for 5 mins in presence of 100 mM NaCl. In outline:
as §3

A value given as a limit tells only on which side of the number the result lay.

As for `NCCCNCCCNCCCn1ccc(N)nc1=O`, the Ka in the assay on Nucleic Acid [1] came out at 0.002 ×10⁶ /M; in the assay with Nucleic Acid [3], 0.001 ×10⁶ /M; with Nucleic Acid [4] it was 0.039 ×10⁶ /M; with Nucleic Acid [6], 0.002 ×10⁶ /M. In addition, the Tm in the assay with Nucleic Acid [2] is 32.4 °C; in the assay with Nucleic Acid [5], 32.6 °C; in the assay on Nucleic Acid [7] it was 40.5 °C; in the assay with Nucleic Acid [8] it was 35.2 °C.

Consider `NCCCNCCCNCCCn1cnc2c(N)ncnc21`, for which the Ka in the assay with Nucleic Acid [1] came to 0.057 ×10⁶ /M; in the assay on Nucleic Acid [3], 3.9 ×10⁶ /M; in the assay on Nucleic Acid [4], 0.087 ×10⁶ /M; with Nucleic Acid [6], 0.01 ×10⁶ /M. In addition, the Tm with Nucleic Acid [9] turned out to be 34.6 °C; with Nucleic Acid [10] it was 43.7 °C; with Nucleic Acid [11], 40.8 °C; with Nucleic Acid [12], 40.4 °C.

`NCCCNCCCNCCCn1cnc2c(=O)[nH]c(N)nc21`: the Ka stood at 0.016 ×10⁶ /M in the assay with Nucleic Acid [1], 0.08 ×10⁶ /M in the assay with Nucleic Acid [3], 0.047 ×10⁶ /M in the assay with Nucleic Acid [4] and 6.3 ×10⁶ /M with Nucleic Acid [6]. In addition, the Tm in the assay with Nucleic Acid [9] stood at 40.8 °C; with Nucleic Acid [10] it was 38.1 °C; in the assay on Nucleic Acid [11], 40.9 °C; in the assay on Nucleic Acid [12] it was 40.4 °C.

For `Cc1cn(CCCNCCCNCCCN)c(=O)[nH]c1=O`, the Ka was found to be 0.222 ×10⁶ /M with Nucleic Acid [1], 0.053 ×10⁶ /M with Nucleic Acid [3], 0.043 ×10⁶ /M with Nucleic Acid [4] and 0.063 ×10⁶ /M in the assay with Nucleic Acid [6]. Moreover, the Tm in the assay on Nucleic Acid [2] was 35.5 °C; in the assay with Nucleic Acid [5], 33.8 °C; with Nucleic Acid [7] it was 37.8 °C; in the assay on Nucleic Acid [8], 39.2 °C.

With `NCCCNCCCNCCCn1ccc(=O)[nH]c1=O`, the Ka was determined as 0.045 ×10⁶ /M in the assay with Nucleic Acid [1], 0.027 ×10⁶ /M in the assay on Nucleic Acid [3], 0.001 ×10⁶ /M in the assay on Nucleic Acid [4] and 0.022 ×10⁶ /M in the assay with Nucleic Acid [6]. The Tm amounted to 33.9 °C in the assay with Nucleic Acid [2], 32.1 °C in the assay on Nucleic Acid [5], 36.4 °C in the assay with Nucleic Acid [7] and 39.1 °C in the assay on Nucleic Acid [8].

For the compound `NCCCNCCCN`, in the assay on Nucleic Acid [3], the Ka was less than 0.001 ×10⁶ /M.
